According to ChEMBL document CHEMBL2069223, “Near-infrared fluorescent divalent RGD ligand for integrin αvβ₃-targeted optical imaging” (Bioorg Med Chem Lett, 2012):
Activity calls are given as the source filed them. No cut-off for these calls is given here.

Columns and labels:
Mus musculus [1] = assay: Biodistribution in tumor of nude mouse xenografted with human A549 cells expressing integrin alphavbeta3 at 60 uM, iv after 24 hrs by NIR Fluorescence image analysis; format: ADME, organism-based, Neoplasm; details: in vivo
Summary of the method: (§1)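 Nude mice bearing A549 xenografts (5–7 mm diameter) received 100 µL of 60 µM probe by tail-vein injection. Animals were euthanized at 24 h post-injection. Excised organs were imaged ex vivo for NIR fluorescence (excitation 780 nm, emission 830 nm), and organ fluorescence intensity was measured.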

Zone of skin = assay: Biodistribution in skin of nude mouse xenografted with human A549 cells expressing integrin alphavbeta3 at 60 uM, iv after 24 hrs by NIR Fluorescence image analysis; format: ADME, organism-based; details: in vivo; summary of the method: as §1
Heart = assay: Biodistribution in heart of nude mouse xenografted with human A549 cells expressing integrin alphavbeta3 at 60 uM, iv after 24 hrs by NIR Fluorescence image analysis; format: ADME, organism-based; details: in vivo; summary of the method: as §1
Liver [2] = assay: Biodistribution in liver of nude mouse xenografted with human A549 cells expressing integrin alphavbeta3 at 60 uM, iv after 24 hrs by NIR Fluorescence image analysis; format: ADME, organism-based; details: in vivo; summary of the method: as §1
Kidney [3] = assay: Biodistribution in kidney of nude mouse xenografted with human A549 cells expressing integrin alphavbeta3 at 60 uM, iv after 4 hrs by NIR Fluorescence image analysis; format: ADME, organism-based; details: in vivo
Summary of the method: (§2)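 Nude mice bearing A549 xenografts (5–7 mm diameter) received 100 µL of 60 µM probe by tail-vein injection. Noninvasive whole-body NIR fluorescence imaging (excitation 780 nm, emission 830 nm) was done at 1, 4 and 24 h post-injection, and tissue fluorescence intensity was measured from the images.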

Integrin alpha-V/beta-3 [4] = target: T1, Integrin alpha-V/beta-3 (Homo sapiens, UniProt P05106+P06756); assay: Displacement of [125I]-c(RGDyK) from human integrin alphavbeta3 after 16 hrs by scintillation counting; format: protein-complex assay
Target sequence in this assay (P05106 27-788 limits assumed): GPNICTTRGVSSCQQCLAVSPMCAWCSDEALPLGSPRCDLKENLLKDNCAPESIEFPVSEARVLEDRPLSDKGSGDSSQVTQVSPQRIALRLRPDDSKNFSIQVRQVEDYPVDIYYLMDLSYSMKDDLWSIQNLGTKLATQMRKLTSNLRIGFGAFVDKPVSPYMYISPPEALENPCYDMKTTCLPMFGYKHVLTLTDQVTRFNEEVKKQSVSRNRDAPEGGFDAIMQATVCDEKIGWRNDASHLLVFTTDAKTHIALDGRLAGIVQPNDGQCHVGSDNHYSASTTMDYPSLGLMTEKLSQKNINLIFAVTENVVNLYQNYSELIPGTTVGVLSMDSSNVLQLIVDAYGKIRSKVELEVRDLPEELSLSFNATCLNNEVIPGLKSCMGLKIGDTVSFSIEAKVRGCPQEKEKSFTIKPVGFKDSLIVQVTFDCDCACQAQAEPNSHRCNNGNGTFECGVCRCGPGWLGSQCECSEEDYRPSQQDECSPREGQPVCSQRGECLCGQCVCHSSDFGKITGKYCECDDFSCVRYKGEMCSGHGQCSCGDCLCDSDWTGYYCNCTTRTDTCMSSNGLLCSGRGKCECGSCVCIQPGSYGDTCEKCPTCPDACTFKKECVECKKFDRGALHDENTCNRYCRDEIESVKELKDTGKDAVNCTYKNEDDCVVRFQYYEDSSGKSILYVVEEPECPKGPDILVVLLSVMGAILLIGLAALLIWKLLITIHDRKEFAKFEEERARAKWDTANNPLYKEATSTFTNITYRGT
Target sequence in this assay (P06756 31-889 limits assumed): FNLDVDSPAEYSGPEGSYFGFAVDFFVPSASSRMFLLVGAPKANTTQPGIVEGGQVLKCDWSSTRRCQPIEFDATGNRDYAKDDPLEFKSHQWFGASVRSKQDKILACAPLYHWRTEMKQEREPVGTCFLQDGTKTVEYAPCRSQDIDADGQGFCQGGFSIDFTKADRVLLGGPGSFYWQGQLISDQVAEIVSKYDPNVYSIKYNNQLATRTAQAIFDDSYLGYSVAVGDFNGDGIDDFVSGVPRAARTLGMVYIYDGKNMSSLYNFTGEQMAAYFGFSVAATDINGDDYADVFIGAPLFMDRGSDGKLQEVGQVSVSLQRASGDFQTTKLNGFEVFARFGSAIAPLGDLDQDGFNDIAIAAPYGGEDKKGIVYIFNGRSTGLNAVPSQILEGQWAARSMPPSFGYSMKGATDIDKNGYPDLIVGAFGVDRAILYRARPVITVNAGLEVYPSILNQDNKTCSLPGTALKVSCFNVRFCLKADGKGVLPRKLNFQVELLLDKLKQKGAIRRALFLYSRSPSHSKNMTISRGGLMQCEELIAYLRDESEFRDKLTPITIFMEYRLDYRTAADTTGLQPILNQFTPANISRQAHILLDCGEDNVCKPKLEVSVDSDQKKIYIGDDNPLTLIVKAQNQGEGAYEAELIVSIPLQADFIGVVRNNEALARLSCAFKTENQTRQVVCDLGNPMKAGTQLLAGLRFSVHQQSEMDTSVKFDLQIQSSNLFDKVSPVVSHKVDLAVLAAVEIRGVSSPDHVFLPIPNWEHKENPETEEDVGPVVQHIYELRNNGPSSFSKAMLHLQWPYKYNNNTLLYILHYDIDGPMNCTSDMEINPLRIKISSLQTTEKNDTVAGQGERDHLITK
Target sequence in this assay (P06756 891-1048 limits assumed): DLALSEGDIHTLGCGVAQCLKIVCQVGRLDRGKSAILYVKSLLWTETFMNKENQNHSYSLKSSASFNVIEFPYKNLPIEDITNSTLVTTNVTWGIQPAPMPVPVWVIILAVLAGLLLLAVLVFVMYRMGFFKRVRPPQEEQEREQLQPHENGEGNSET

Mus musculus [5] = assay: Biodistribution in tumor of nude mouse xenografted with human A549 cells expressing integrin alphavbeta3 at 60 uM, iv after 4 hrs by NIR Fluorescence image analysis; format: ADME, organism-based, Neoplasm; details: in vivo; summary of the method: as §2
Mus musculus [6] = assay: Biodistribution in adrenal of nude mouse xenografted with human A549 cells expressing integrin alphavbeta3 at 60 uM, iv after 24 hrs by NIR Fluorescence image analysis; format: ADME, organism-based, Adrenal tissue; details: in vivo; summary of the method: as §1
Integrin alpha-V/beta-3 [7] = target: T1, Integrin alpha-V/beta-3; assay: Binding affinity to integrin alphavbeta3 in human A549 cells assessed as cellular uptake in nucleus measured by co-localization with DRAQ5 after 16 hrs by two-dimensional confocal image analysis; format: cell-based
Summary of the method: (§3)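 A549 cells incubated with probe for 16 h. Confocal imaging with excitation at 488, 633 and 755 nm, scanning a field at 2 µs per pixel. Images overlay a nuclear stain, a mitochondrial stain and cypate fluorescence, and subcellular localization is judged from this co-localization.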

Kidney [8] = assay: Biodistribution in kidney of nude mouse xenografted with human A549 cells expressing integrin alphavbeta3 at 60 uM, iv after 24 hrs by NIR Fluorescence image analysis; format: ADME, organism-based; details: in vivo; summary of the method: as §1
Integrin alpha-V/beta-3 [9] = target: T1, Integrin alpha-V/beta-3; assay: Binding affinity to integrin alphavbeta3 in human A549 cells assessed as cellular uptake in mitochondria measured by co-localization with mitotracker orange CM-TMRos after 16 hrs by two-dimensional confocal image analysis; format: cell-based; summary of the method: as §3
Integrin alpha-V/beta-3 [10] = target: T1, Integrin alpha-V/beta-3; assay: Binding affinity to integrin alphavbeta3 in human A549 cells assessed as cellular uptake after 1 hr by NIR Fluorescence microscopy analysis; format: cell-based
Summary of the method: (§4)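 Integrin αvβ3-positive A549 cells were incubated with the NIR fluorescent probes. Cellular binding and uptake were then imaged by NIR fluorescence microscopy at separate incubation time points.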

Blood = assay: Biodistribution in blood of nude mouse xenografted with human A549 cells expressing integrin alphavbeta3 at 60 uM, iv after 24 hrs by NIR Fluorescence image analysis; format: ADME, organism-based; details: in vivo; summary of the method: as §1
Brain = assay: Biodistribution in brain of nude mouse xenografted with human A549 cells expressing integrin alphavbeta3 at 60 uM, iv after 24 hrs by NIR Fluorescence image analysis; format: ADME, organism-based; details: in vivo; summary of the method: as §1
Integrin alpha-V/beta-3 [11] = target: T1, Integrin alpha-V/beta-3; assay: Binding affinity to integrin alphavbeta3 in human A549 cells assessed as cellular uptake after 6 hrs by NIR Fluorescence microscopy analysis; format: cell-based; summary of the method: as §4
Liver [12] = assay: Biodistribution in liver of nude mouse xenografted with human A549 cells expressing integrin alphavbeta3 at 60 uM, iv after 4 hrs by NIR Fluorescence image analysis; format: ADME, organism-based; details: in vivo; summary of the method: as §2
Muscle tissue = assay: Biodistribution in muscle of nude mouse xenografted with human A549 cells expressing integrin alphavbeta3 at 60 uM, iv after 24 hrs by NIR Fluorescence image analysis; format: ADME, organism-based; details: in vivo; summary of the method: as §1
Spleen = assay: Biodistribution in spleen of nude mouse xenografted with human A549 cells expressing integrin alphavbeta3 at 60 uM, iv after 24 hrs by NIR Fluorescence image analysis; format: ADME, organism-based; details: in vivo; summary of the method: as §1
Pancreas = assay: Biodistribution in pancreas of nude mouse xenografted with human A549 cells expressing integrin alphavbeta3 at 60 uM, iv after 24 hrs by NIR Fluorescence image analysis; format: ADME, organism-based; details: in vivo; summary of the method: as §1

| Activity (Integrin alpha-V/beta-3 [10]) | Activity (Integrin alpha-V/beta-3 [11]) | Structure (SMILES) | Drug uptake (Mus musculus [1]) | Drug uptake (Zone of skin) | Drug uptake (Heart) | Drug uptake (Liver [2]) | Drug uptake (Kidney [3]) | IC50 (Integrin alpha-V/beta-3 [4]) [nM] | Ki (Integrin alpha-V/beta-3 [4]) [nM] | Drug uptake (Mus musculus [5]) | Drug uptake (Mus musculus [6]) | Activity (Integrin alpha-V/beta-3 [7]) | Drug uptake (Kidney [8]) | Activity (Integrin alpha-V/beta-3 [9]) | Drug uptake (Blood) | Drug uptake (Brain) | Drug uptake (Liver [12]) | Drug uptake (Muscle tissue) | Drug uptake (Spleen) | Drug uptake (Pancreas) |
| --- | --- | --- | --- | --- | --- | --- | --- | --- | --- | --- | --- | --- | --- | --- | --- | --- | --- | --- | --- | --- |
| Active | Active | CC1(C)C(/C=C/C=C/C=C/C=C2/N(CCC(=O)NCCCC[C@@H]3NC(=O)[C@@H](Cc4ccccc4)NC(=O)[C@H](CC(=O)O)NC(=O)CNC(=O)[C@H](CCCNC(=N)N)NC3=O)c3ccc4ccccc4c3C2(C)C)=[N+](CCC(=O)O)c2ccc3ccccc3c21.[Br-] | – | – | – | – | Active | […] | […] | – | – | Active | – | Active | – | – | Active | – | – | – |
| Active | Active | CC1(C)C(/C=C/C=C/C=C/C=C2/N(CCC(=O)O)c3ccc4ccccc4c3C2(C)C)=[N+](CCC(=O)O)c2ccc3ccccc3c21 | – | – | – | – | – | – | – | – | – | – | – | – | – | – | – | – | – | – |

| Structure (SMILES) | Activity (Integrin alpha-V/beta-3 [10]) | Activity (Integrin alpha-V/beta-3 [11]) | Drug uptake (Mus musculus [1]) | Drug uptake (Zone of skin) | Drug uptake (Heart) | Drug uptake (Liver [2]) | Drug uptake (Kidney [3]) | IC50 (Integrin alpha-V/beta-3 [4]) [nM] | Ki (Integrin alpha-V/beta-3 [4]) [nM] | Drug uptake (Mus musculus [5]) | Drug uptake (Mus musculus [6]) | Activity (Integrin alpha-V/beta-3 [7]) | Drug uptake (Kidney [8]) | Activity (Integrin alpha-V/beta-3 [9]) | Drug uptake (Blood) | Drug uptake (Brain) | Drug uptake (Liver [12]) | Drug uptake (Muscle tissue) | Drug uptake (Spleen) | Drug uptake (Pancreas) |
| --- | --- | --- | --- | --- | --- | --- | --- | --- | --- | --- | --- | --- | --- | --- | --- | --- | --- | --- | --- | --- |
| CC1(C)C(/C=C/C=C/C=C/C=C2/N(CCC(=O)NCCCC[C@@H]3NC(=O)[C@@H](Cc4ccccc4)NC(=O)[C@H](CC(=O)O)NC(=O)CNC(=O)[C@H](CCCNC(=N)N)NC3=O)c3ccc4ccccc4c3C2(C)C)=[N+](CCC(=O)NCCCC[C@@H]2NC(=O)[C@@H](Cc3ccccc3)NC(=O)[C@H](CC(=O)O)NC(=O)CNC(=O)[C@H](CCCNC(=N)N)NC2=O)c2ccc3ccccc3c21.[Br-] | Active | Active | Active | Active | Active | Active | Active | 0.281 | 0.043 | Active | Active | Active | Active | Active | Active | Active | Active | Active | Active | Active |
